GFP response vs DMSO, GFP response relative to DMSO and GFP response, % of DMSO data for eight molecules are collected here from PubChem BioAssay.

Assay [1] in a line: hit retest on RPL19A-GFP reporter strain – cell-based, S. cerevisiae, flow cytometry, cherry picks, mother/daughter gates, confirmation (AID 2270;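 active means GFP response below 50% of the DMSO control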). The settings on record: 3 h, at 10 µM, stronger effect = lower value, 100 = same GFP as DMSO wells. Background: In flow cytometry, cells or beads pass a laser one at a time.
A short description of assay [2]: yeast TOR pathway reporter LAP4-GFP change – cell-based, cherry picks, flow cytometry, mother/daughter gates, confirmation (AID 2271;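 active means GFP response above 150% of the DMSO control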;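 further: ratio of sample to DMSO plate mean so 100% equals DMSO level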). The settings on record: S. cerevisiae LAP4-GFP strain, 3 h, at 10 µM, stronger effect = higher value, 100 means same as DMSO control. An outline of the steps: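 System – GFP-fusion yeast strain · Amount – 0.2 OD600 cells · Buffer or medium – SC growth medium · Dosing – single test-compound dose, 10 µM final · Schedule – 3 h treatment at 30 °C with rotation · Detection – GFP by flow cytometry · Read-out – per-gate (all, mother, daughter) GFP response vs DMSO · Benchmarks – positive rapamycin (400 ng/mL), negative DMSO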

Assay [3] in a line: TOR pathway reporter MEP2-GFP, retest of hits – S. cerevisiae, flow cytometry GFP, cherry picks, confirmation (AID 2272;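 active means GFP response above 150% of the DMSO control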;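 further: ratio of well signal to plate DMSO mean so 100% equals DMSO level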). The following applies: S. cerevisiae MEP2-GFP strain, 3 h, at 10 µM, stronger effect = higher value.
The nature of assay [4]: yeast AGP1-GFP fluorescence change, single-dose – cell-based, flow cytometry, S. cerevisiae, cherry picks, confirmation (AID 2273).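 Further: median GFP channel fluorescence over the whole cell population gate.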 The following applies: S. cerevisiae AGP1-GFP strain, 3 h, at 10 µM.
Assay [5] in a line: TOR pathway CIT2 reporter hit retest – S. cerevisiae, GFP fusion, cherry picks, mother/daughter gates, confirmation (AID 2274). The settings on record: S. cerevisiae CIT2-GFP strain, flow cytometry, 3 h, at 10 µM, stronger effect = higher value.
[6] abbreviates: measured here: daughter cell gate.
The mark [7] stands for this setting: measured here: mother cell gate.
Setting [8] is: measured here: daughter cell gate response.
The mark [9] stands for this setting: measured here: mother cell gate response.

Activity calls are given as the source filed them.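 How the source made its calls, unless noted: active means GFP response above 150% of the DMSO level; inconclusive means fewer than 70 events counted for a yeast strain; inactive means the rest.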

Consider `CCCCCCc1cc2cc(-c3nnc(-c4ccccc4OC)o3)c(=O)oc2cc1O`, for which the GFP response vs DMSO was 98.7% (inactive) in assay [1], 99.3% in assay [1] (setting [6]), 98.4% in assay [1] (setting [7]) and 106% (inactive) in assay [3]. The values for the GFP response relative to DMSO in assay [2], in assay [2] (setting [8]) and in assay [2] (setting [9]) were 111% (inactive), 105% and 111%, respectively. The GFP response, % of DMSO in assay [4] was 99.1% (inactive); in assay [5] it was 100% (inactive); in assay [5] (setting [6]) it was 101%; in assay [5] (setting [7]), 98.2%.

As to `CC(=O)c1ccc2c3c(cccc13)C(=O)N(c1c(C)nn(C)c1C)C2=O`, the GFP response vs DMSO in assay [1] was 100% (inactive); in assay [1] (setting [6]) it was 100%; in assay [1] (setting [7]), 101%; in assay [3], 102% (inactive). Besides, the GFP response relative to DMSO is 97.7% (inactive) in assay [2], 97.9% in assay [2] (setting [8]) and 97.5% in assay [2] (setting [9]). For the same molecule, the GFP response, % of DMSO in assay [4] was 100% (inactive); in assay [5], 96.4% (inactive); in assay [5] (setting [6]), 98.3%; in assay [5] (setting [7]) it was 96.8%.

With `Cc1ccc(-n2ncc(C#N)c2/N=C/N(C)C)cc1`, the GFP response vs DMSO in assay [1] is 103% (inactive); in assay [1] (setting [6]) it was 101%; in assay [1] (setting [7]) it was 103%; in assay [3], 107% (inactive). The figures for the GFP response relative to DMSO in assay [2], in assay [2] (setting [8]) and in assay [2] (setting [9]) were 101% (inactive), 101% and 103%, respectively. The GFP response, % of DMSO was 94.2% (inactive) in assay [4], 94.4% (inactive) in assay [5], 92% in assay [5] (setting [6]) and 79.7% in assay [5] (setting [7]).

`Cn1cnnc1SCC(=O)Nc1nc(-c2ccc(F)cc2)cs1`: the GFP response vs DMSO is 100% (inactive) in assay [1], 99.1% in assay [1] (setting [6]), 101% in assay [1] (setting [7]) and 103% (inactive) in assay [3]. Moreover, the GFP response relative to DMSO is 97% (inactive) in assay [2], 95.9% in assay [2] (setting [8]) and 97.3% in assay [2] (setting [9]). For the same molecule, the GFP response, % of DMSO in assay [4] is 99.4% (inactive); in assay [5], 102% (inactive); in assay [5] (setting [6]), 103%; in assay [5] (setting [7]), 102%.

Take `O=C(Cn1cc(/C=C\[N+](=O)[O-])c2ccccc21)Nc1ccccc1`: the GFP response vs DMSO was 97.4% (inactive) in assay [1], 97.4% in assay [1] (setting [6]), 97.6% in assay [1] (setting [7]) and 98.3% (inactive) in assay [3]. The values for the GFP response relative to DMSO in assay [2], in assay [2] (setting [8]) and in assay [2] (setting [9]) were 94.1% (inactive), 94.4% and 94%, respectively. Moreover, the GFP response, % of DMSO in assay [4] is 94.7% (inactive); in assay [5], 99.7% (inactive); in assay [5] (setting [6]) it was 101%; in assay [5] (setting [7]) it was 99.7%.

Take `Cc1cccc(NC(c2ccc(C)s2)c2ccc3ccc(C)nc3c2O)n1` (stereo not drawn): the GFP response vs DMSO in assay [1] is 108% (inactive); in assay [1] (setting [6]) it was 120%; in assay [1] (setting [7]), 98.6%; in assay [3] it was 114% (inactive). In addition, the GFP response relative to DMSO in assay [2] is 140% (inactive); in assay [2] (setting [8]), 141%; in assay [2] (setting [9]), 134%. Also, the GFP response, % of DMSO in assay [4] was 94.9% (inactive); in assay [5], 109% (inactive); in assay [5] (setting [6]) it was 121%; in assay [5] (setting [7]), 94.4%.

With `O=C(NCCCSc1ccccc1)c1cc(Br)ccc1O`, the GFP response vs DMSO in assay [1] was 97.8% (inactive); in assay [1] (setting [6]), 97.1%; in assay [1] (setting [7]) it was 99.2%; in assay [3], 100% (inactive). Moreover, the GFP response relative to DMSO in assay [2] was 106% (inactive); in assay [2] (setting [8]), 104%; in assay [2] (setting [9]), 108%. Also, the GFP response, % of DMSO in assay [4] is 93.3% (inactive); in assay [5], 98.3% (inactive); in assay [5] (setting [6]), 99.1%; in assay [5] (setting [7]), 99.7%.

Consider `O=C(Nc1nc(-c2ccccn2)cs1)c1cc2ccccc2o1`, for which the GFP response vs DMSO in assay [1] is 97.4% (inactive); in assay [1] (setting [6]), 96.7%; in assay [1] (setting [7]), 83.7%; in assay [3], 129% (inactive). Moreover, the GFP response relative to DMSO is 285% (active) in assay [2], 163% in assay [2] (setting [8]) and 215% in assay [2] (setting [9]). For the same molecule, the GFP response, % of DMSO was 120% (inactive) in assay [4], 124% (inactive) in assay [5], 104% in assay [5] (setting [6]) and 91% in assay [5] (setting [7]).
